# Active and inactive are the calls of the source. No cut-off for these calls is given here. Peptide text beside a SMILES is read from it. * marks the point of attachment. Cbz = O=C(OCc1ccccc1)*; Boc = CC(C)(C)OC(=O)*
# T1: Prostaglandin G/H synthase 2 (Homo sapiens, UniProt P35354)
# T1 sequence (P35354 whole entry): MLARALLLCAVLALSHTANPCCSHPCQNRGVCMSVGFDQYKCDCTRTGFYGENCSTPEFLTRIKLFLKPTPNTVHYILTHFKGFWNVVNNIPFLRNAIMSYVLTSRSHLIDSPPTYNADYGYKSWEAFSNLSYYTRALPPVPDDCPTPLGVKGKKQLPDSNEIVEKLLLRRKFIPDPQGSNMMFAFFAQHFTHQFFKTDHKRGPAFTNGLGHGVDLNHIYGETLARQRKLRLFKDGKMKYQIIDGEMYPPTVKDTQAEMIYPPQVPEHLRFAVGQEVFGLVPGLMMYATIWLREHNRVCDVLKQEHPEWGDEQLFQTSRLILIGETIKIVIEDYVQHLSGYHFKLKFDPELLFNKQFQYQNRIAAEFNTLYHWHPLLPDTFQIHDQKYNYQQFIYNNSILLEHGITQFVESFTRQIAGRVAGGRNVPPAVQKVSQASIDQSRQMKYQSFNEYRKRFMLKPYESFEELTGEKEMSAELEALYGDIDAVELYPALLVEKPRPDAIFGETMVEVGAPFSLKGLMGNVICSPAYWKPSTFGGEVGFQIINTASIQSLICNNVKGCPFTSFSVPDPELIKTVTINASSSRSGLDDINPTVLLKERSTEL
# T2: Prostaglandin G/H synthase 1 (Ovis aries, UniProt P05979)
# T2 sequence (P05979 whole entry): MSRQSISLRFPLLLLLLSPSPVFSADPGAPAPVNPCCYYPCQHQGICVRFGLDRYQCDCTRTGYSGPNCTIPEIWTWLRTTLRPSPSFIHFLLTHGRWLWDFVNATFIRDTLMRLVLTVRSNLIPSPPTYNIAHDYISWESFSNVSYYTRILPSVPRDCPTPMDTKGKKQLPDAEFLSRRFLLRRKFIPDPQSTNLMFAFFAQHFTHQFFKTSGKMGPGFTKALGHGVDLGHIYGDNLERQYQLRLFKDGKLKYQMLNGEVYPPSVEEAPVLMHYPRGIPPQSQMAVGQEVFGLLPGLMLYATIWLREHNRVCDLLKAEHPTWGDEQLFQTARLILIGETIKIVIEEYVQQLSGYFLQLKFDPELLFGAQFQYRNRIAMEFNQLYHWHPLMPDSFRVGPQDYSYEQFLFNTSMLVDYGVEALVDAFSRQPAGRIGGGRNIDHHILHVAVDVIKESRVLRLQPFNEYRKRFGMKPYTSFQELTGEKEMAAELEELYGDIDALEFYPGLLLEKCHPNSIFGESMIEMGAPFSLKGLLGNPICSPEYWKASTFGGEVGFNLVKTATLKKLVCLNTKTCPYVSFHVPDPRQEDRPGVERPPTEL
# B1: Prostaglandin G/H synthase 2 (Homo sapiens) (protein)
# chain: T1 sequence (P35354 whole entry)
# Columns and labels:
# Rattus norvegicus [1] = assay: Analgesic activity in Wistar rat model of acetic-acid-induced writhing assessed as inhibition of writhing numbers at 5 to 10 mg/kg, ip preincubated for 30 mins followed by acetic acid induction and measured for 30 mins relative to control; format: functional; design: scale not given: the % may be the effect or the level left
# Method in brief: (§1)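 Male Wistar rats (250-300 g) in groups of 5. Writhing (abdominal contraction, trunk twisting, hind-leg extension) was induced by intraperitoneal acetic acid, and writhes were counted. Test doses were 5 and 10 mg/kg, with a vehicle control and indomethacin 10 mg/kg as reference. Data are mean±SEM (n=5), analysed by one-way ANOVA with Tukey's test (p<.05 vs control).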
# Rattus norvegicus [2] = assay: Anti-inflammatory activity in Wistar rat assessed as inhibition of carrageenan-induced paw edema at 10 mg/kg, ip preincubated for 1 hr followed by carrageenan challenge and measured for 6 hrs; format: functional, organism-based
# Method in brief: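 Carrageenan-induced paw inflammation in male Wistar rats (250-300 g), three groups of 5 animals. Data are mean±SEM (n=5), analysed by one-way ANOVA with Tukey's multiple range test (p<.05 vs control).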
# [3] = Drug metabolism in Wistar rat assessed as 2-((S)-2-((S)-1-(2-aminoacetyl)pyrrolidine-2-carboxamido)propanamido)acetic acid formation at 10 mg/kg, ip measured after 6 hrs by LC-MS analysis; format: ADME, organism-based; conditions: in vivo
# Method in brief: (§2)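 Blood serum was taken from treated rats at 30, 60, 90 and 120 min. Proteins were removed by centrifugation, and the supernatants were analysed by LC-MS with HRMS identification of peptide fragments. Breakdown was assessed up to 6 h.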
# [4] = Drug metabolism in Wistar rat assessed as 2-((S)-2-((S)-1-(2-((S)-2-aminopropanamido)acetyl)pyrrolidine-2-carboxamido)propanamido)acetic acid formation at 10 mg/kg, ip measured after 6 hrs by LC-MS analysis; format: ADME, organism-based; conditions: in vivo; method in brief: as §2
# [5] = Drug metabolism in Wistar rat assessed as (S)-2-((S)-1-(2-((S)-2-aminopropanamido)acetyl)pyrrolidine-2-carboxamido)propanoic acid formation at 10 mg/kg, ip measured after 6 hrs by LC-MS analysis; format: ADME, organism-based; conditions: in vivo; method in brief: as §2
# Rattus norvegicus [6] = assay: Analgesic activity in Wistar rat model of formalin-induced hyperalgesia assessed as reduction in number of formalin-evoked paw flinching during inflammatory phase at 10 mg/kg preincubated for 30 mins followed by formalin treatment and measured after 15 to 30 mins relative to control; format: functional; design: scale not given: the % may be the effect or the level left
# Method in brief: (§3)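 Formalin paw test in male Wistar rats (250-300 g), 5 per group. Flinching was counted separately in the neurogenic and inflammatory phases. Modulator studies used pre-treatment with substance P, L-NAME or L-arginine (NO precursor) in three groups each. Data are mean±SEM (n=5), analysed by one-way ANOVA with Tukey's test (p<.05 vs control).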
# [7] = Drug metabolism in Wistar rat assessed as (S)-1-(2-((S)-2-aminopropanamido)acetyl)pyrrolidine-2-carboxylic acid formation at 10 mg/kg, ip measured after 6 hrs by LC-MS analysis; format: ADME, organism-based; conditions: in vivo; method in brief: as §2
# [8] = Acute toxicity in Wistar rat assessed as induction of morphological lesions in myocardium at 2000 mg/kg, po measured after 14 days by histological analysis; format: organism-based; conditions: in vivo, 336 h
# Method in brief: (§4)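 Acute oral toxicity per OECD guideline: rats fasted 4 h, then vehicle or single dose of 50, 300 or 2000 mg kg^-1; three rats per group. Animals observed for 14 days; one animal from the high-dose group and one control then sacrificed for tissue histology examined for lesions. Male Wistar rats, 250-300 g.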
# [9] = biological target: Prostaglandin G/H synthase 1 (Homo sapiens, UniProt P23219); assay: Inhibition of COX-1 in human whole blood assessed as reduction in calcium ionophore A23187-stimulated thromboxane B2 production by measuring thromboxane B2 level at 1 uM preincubated for 60 mins followed by calcium ionophore A23187 stimulation and measured after 30 mins by ELISA (reference value: 1.4 ng/mL); format: tissue-based; conditions: 0.5 h
# Chain of Prostaglandin G/H synthase 1 (Homo sapiens, UniProt P23219) (P23219 whole entry): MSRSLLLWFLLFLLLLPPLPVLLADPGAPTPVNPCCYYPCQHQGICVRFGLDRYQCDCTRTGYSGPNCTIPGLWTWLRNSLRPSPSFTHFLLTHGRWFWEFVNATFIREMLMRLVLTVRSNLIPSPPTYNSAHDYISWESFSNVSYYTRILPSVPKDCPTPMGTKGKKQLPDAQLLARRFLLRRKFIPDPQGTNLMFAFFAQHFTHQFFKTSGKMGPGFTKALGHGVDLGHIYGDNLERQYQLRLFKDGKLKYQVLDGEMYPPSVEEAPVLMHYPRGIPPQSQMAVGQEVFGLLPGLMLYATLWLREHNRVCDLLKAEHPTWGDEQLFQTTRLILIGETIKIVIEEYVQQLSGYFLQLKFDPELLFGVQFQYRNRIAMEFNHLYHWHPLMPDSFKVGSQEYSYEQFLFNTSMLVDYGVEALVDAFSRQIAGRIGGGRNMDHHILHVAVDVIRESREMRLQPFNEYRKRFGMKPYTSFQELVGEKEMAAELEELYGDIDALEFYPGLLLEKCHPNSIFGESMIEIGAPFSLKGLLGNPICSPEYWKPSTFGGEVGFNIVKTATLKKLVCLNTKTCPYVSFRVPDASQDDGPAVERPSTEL
# Method in brief: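 Human whole blood stimulated with calcium ionophore to drive COX-1, with thromboxane B2 formation measured. The test concentration was 1 μM, and indomethacin 1 μM served as reference.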
# Rattus norvegicus [10] = assay: (§5) Analgesic activity in Wistar rat model of formalin-induced hyperalgesia assessed as reduction in number of formalin-evoked paw flinching during neurogenic phase at 10 mg/kg administered intraperitoneally 30 mins after substance P injection followed by formalin induction after 30 mins and measured during first 5 mins post formalin injection; format: functional, organism-based; method in brief: as §3
# Rattus norvegicus [11] = assay: as §5, with “NOS inhibitor L-NAME” for “substance P”; format: functional, organism-based; method in brief: as §3
# [12] = Acute toxicity in Wistar rat assessed as induction of morphological lesions in liver at 2000 mg/kg, po measured after 14 days by histological analysis; format: organism-based; conditions: in vivo, 336 h; method in brief: as §4
# Rattus norvegicus [13] = assay: as §5, with “nitric oxide precursor L-arginine” for “substance P”; format: functional, organism-based; method in brief: as §3
# [14] = biological target: T1, Prostaglandin G/H synthase 2; assay: Substrate activity at COX-2 (unknown origin) in DMSO-d6 assessed as chemical shift of NH protons of alanine residues by 1H NMR analysis; format: ADME
# Rattus norvegicus [15] = assay: Analgesic activity in Wistar rat model of formalin-induced hyperalgesia assessed as reduction in number of formalin-evoked paw flinching during neurogenic phase at 10 mg/kg preincubated for 30 mins followed by formalin treatment and measured during first 5 mins post formalin injection relative to control; format: functional; design: scale not given: the % may be the effect or the level left; method in brief: as §3
# [16] = biological target: T1, Prostaglandin G/H synthase 2; assay: Substrate activity at COX-2 (unknown origin) in DMSO-d6 assessed as chemical shift of NH protons of glycine residues by 1H NMR analysis; format: ADME
# Rattus norvegicus [17] = assay: as §5, with “inflammatory” for “neurogenic”, “NOS inhibitor L-NAME” for “substance P”, “after 15 to 30” for “during first 5”; format: functional, organism-based; method in brief: as §3
# Rattus norvegicus [18] = assay: as §5, with “inflammatory” for “neurogenic”, “nitric oxide precursor L-arginine” for “substance P”, “after 15 to 30” for “during first 5”; format: functional, organism-based; method in brief: as §3
# [19] = Acute toxicity in Wistar rat assessed as induction of morphological lesions in kidney at 2000 mg/kg, po measured after 14 days by histological analysis; format: organism-based; conditions: in vivo, 336 h; method in brief: as §4
# [20] = Drug metabolism in Wistar rat assessed as methyl 2-((S)-2-((S)-1-(2-aminoacetyl)pyrrolidine-2-carboxamido)propanamido)acetate formation at 10 mg/kg, ip measured after 6 hrs by LC-MS analysis; format: ADME, organism-based; conditions: in vivo; method in brief: as §2
# Rattus norvegicus [21] = assay: as §5, with “inflammatory” for “neurogenic”, “after 15 to 30” for “during first 5”; format: functional, organism-based; method in brief: as §3
# [22] = biological target: T2, Prostaglandin G/H synthase 1; assay: Inhibition of ovine COX-1 assessed as reduction in prostaglandin production preincubated for 10 mins followed by arachidonic acid addition and measured after 2 mins by EIA method
# Rattus norvegicus [23] = assay: Analgesic activity in Wistar rat model of acetic-acid-induced writhing assessed as inhibition of writhing numbers at 10 mg/kg, ip preincubated for 30 mins followed by acetic acid induction and measured for 30 mins; format: functional, organism-based; method in brief: as §1
# [24] = substrate: CCCCC/C=C\C/C=C\C/C=C\C/C=C\CCCC(=O)O; assay: (§6) Substrate activity at COX-2 (unknown origin) in pH 7.5 HEPES buffer assessed as enzyme-mediated test compound metabolism by measuring Km by LC-MS analysis; format: ADME, Homo sapiens
# [25] = substrate: COC(=O)CNC(=O)[C@H](C)NC(=O)[C@@H]1CCCN1C(=O)CNC(=O)[C@H](C)N; assay: as §6; format: ADME, Homo sapiens
molecule,measurement,setting,value
COC(=O)CNC(=O)[C@H](C)NC(=O)[C@@H]1CCCN1C(=O)CNC(=O)[C@H](C)NC(=O)OCc1ccccc1 (Cbz-AGPAG-OMe),Activity,Rattus norvegicus [1],80%
COC(=O)CNC(=O)[C@H](C)NC(=O)[C@@H]1CCCN1C(=O)CNC(=O)[C@H](C)N (H-AGPAG-OMe),Activity,Rattus norvegicus [2],Active
same,Drug metabolism,[3],Metabolite_Detected
same,Drug metabolism,[4],Metabolite_Detected
same,Drug metabolism,[5],Metabolite_Detected
same,Activity,Rattus norvegicus [6],80%
same,Activity,Rattus norvegicus [1],80%
same,Drug metabolism,[7],Metabolite_Detected
same,Activity,[8],Non-Toxic
same,Activity,[9],1.2 ng/mL
same,Activity,Rattus norvegicus [10],inactive
same,Activity,Rattus norvegicus [11],Active
same,Activity,[12],Non-Toxic
same,Activity,Rattus norvegicus [13],inactive
same,Activity,[14],Active
same,Activity,Rattus norvegicus [15],56%
same,Activity,[16],Active
same,Activity,Rattus norvegicus [17],Active
same,Activity,Rattus norvegicus [18],inactive
same,Activity,[19],Non-Toxic
same,Drug metabolism,[20],Metabolite_Detected
same,Activity,Rattus norvegicus [21],inactive
COC(=O)CNC(=O)[C@H](CCSC)NC(=O)[C@H](Cc1ccccc1)NC(=O)[C@@H]1CCCN1C(=O)OC(C)(C)C (Boc-PFMG-OMe),IC50,[22],50 µM
same,Activity,Rattus norvegicus [1],Active
COC(=O)[C@H](Cc1ccccc1)NC(=O)[C@@H]1CCCN1C(=O)CNC(=O)[C@H](CCSC)NC(=O)OCc1ccccc1 (Cbz-MGPF-OMe),IC50,[22],0.5 µM
same,Activity,Rattus norvegicus [1],Active
COc1ccc2c(c1)c(CC(=O)O)c(C)n2C(=O)c1ccc(Cl)cc1 [INDOMETHACIN],Activity,Rattus norvegicus [2],Active
same,Activity,Rattus norvegicus [6],Active
same,Activity,[9],0.7 ng/mL
same,Activity,Rattus norvegicus [15],inactive
same,Activity,Rattus norvegicus [23],Active
COC(=O)CNC(=O)[C@H](Cc1ccccc1)NC(=O)[C@@H]1CCCN1C(=O)[C@H](Cc1ccccc1)NC(=O)[C@H](C)NC(=O)OCc1ccccc1 (Cbz-AFPFG-OMe),IC50,[22],600 µM
same,Activity,Rattus norvegicus [1],Active
B1,Km,[24],210 µM
same,kcat,[24],200 s⁻¹
same,kcat/Km,[24],950000 M⁻¹ s⁻¹
same,Km,[25],21 µM
same,kcat,[25],13.2 s⁻¹
same,kcat/Km,[25],630000 M⁻¹ s⁻¹

# Reference: ChEMBL document CHEMBL4364282, “Engineered Substrate for Cyclooxygenase-2: A Pentapeptide Isoconformational to Arachidonic Acid for Managing Inflammation” (J Med Chem, 2019)
